{
  "source": "ChEMBL document CHEMBL1123956",
  "about": "“Nitrosoureido nucleosides as potential inhibitors of nucleotide biosynthesis” (J Med Chem, 1988)",
  "key": {"HEp-2": {"tested_on": "HEp-2", "experiment": "Inhibition of colony formation of H.Ep-2 cells", "format": "functional, cell-based", "conditions": "Homo sapiens, read-out: I50", "outline": "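H.Ep.-2 cells exposed to drug over a 12-day period. Colony formation was scored against untreated controls, and I50 was taken as the concentration giving 50% inhibition.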"}, "L1210 [1]": {"tested_on": "L1210", "experiment": "Inhibition of proliferation of L1210 cells", "format": "functional, cell-based", "conditions": "Mus musculus, read-out: I50", "outline": "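L1210 cells in suspension culture with drug for 48 h. I50 was the concentration giving 50% inhibition of proliferation relative to controls.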"}, "[2]": {"experiment": "(§1) Half life was measured at pH 7", "format": "ADME", "outline": "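Stability in pH 7 buffer, followed by HPLC; reported as half-life. The method is taken from an earlier paper.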"}, "Mus musculus": {"tested_on": "Mus musculus", "experiment": "Percent increase in life span of p388 leukemia induced mice was determined at a dose of 200 mg/kg upon ip administration on days 1-5", "format": "functional", "conditions": "route intraperitoneal", "outline": "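Mice implanted with 10⁶ P388 leukemia cells were dosed intraperitoneally once daily on days 1-5 after implant. Activity is expressed as % increase in life span, and 30-day survivors were recorded.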"}, "[3]": {"experiment": "as §1", "format": "ADME", "outline": "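Stability in pH 7 buffer, with decomposition followed by HPLC and the half-life taken from it.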", "remark": "listed apart in the source"}, "L1210 [4]": {"tested_on": "L1210", "experiment": "Size distribution of cells at 100 uM conc.", "format": "functional, Mus musculus", "outline": "(§2)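 L1210 suspension cultures with agent for 30 min or 18 h, then a 4-h labelling period. Size distribution was measured on a Model ZH Coulter Counter. The value is the instrument setting at the peak of cell size; higher settings mean larger cells.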"}, "L1210 [5]": {"tested_on": "L1210", "experiment": "percent synthesis of RNA in L1210 cells when incubated with compound for 18 hr using […] as radioligand at 25 uM conc.", "format": "functional, Mus musculus", "outline": "(§3)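 RNA synthesis in L1210 suspension cultures preincubated with agent for 30 min or 18 h. [5-3H]Urd was then added, and incorporation into RNA was sampled hourly over 4 h. Values are 4-h incorporation as % of untreated control.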"}, "L1210 [6]": {"tested_on": "L1210", "experiment": "percent synthesis of RNA in L1210 cells when incubated with compound for 18 hr using […] as radioligand at 50 uM conc.", "format": "functional, Mus musculus", "outline": "as §3"}, "L1210 [7]": {"tested_on": "L1210", "experiment": "Number of cells present measured with the Coulter counter at 50 uM conc.", "format": "functional, Mus musculus", "outline": "(§4)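 L1210 suspension cultures with agent for 30 min or 18 h, then a further 4 h with radiolabelled precursor. Cells were counted by Coulter counter and expressed as R, the count relative to the initial cell number (R = 1.0). R < 1.0 means a fall below the starting number; R > 1.0 means proliferation.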"}, "L1210 [8]": {"tested_on": "L1210", "experiment": "percent synthesis of DNA in L1210 cells when incubated with the compound for 18 h using […] as radioligand at 50 uM conc.", "format": "functional, Mus musculus", "outline": "(§5)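 DNA synthesis in L1210 suspension cultures preincubated with agent for 30 min or 18 h. [3H]dThd was then added to the medium, and incorporation into DNA was sampled at 1-h intervals over 4 h. Values are for the 4-h labelling period, as % of untreated control.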"}, "L1210 [9]": {"tested_on": "L1210", "experiment": "Size distribution of cells at 25 uM conc.", "format": "functional, Mus musculus", "outline": "as §2"}, "L1210 [10]": {"tested_on": "L1210", "experiment": "percent synthesis of protein in L1210 cells when incubated with the compound for 18 h uusing [3H]L-Leu as radioligand at 50 uM conc.", "format": "functional, Mus musculus", "outline": "(§6)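 Protein synthesis in L1210 suspension cultures preincubated with agent for 30 min or 18 h. [4,5-3H]-L-leucine was then added, and incorporation into protein was sampled hourly over 4 h. Values are 4-h incorporation as % of untreated control.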"}, "L1210 [11]": {"tested_on": "L1210", "experiment": "Number of cells present measured with the Coulter counter at 25 uM conc.", "format": "functional, Mus musculus", "outline": "as §4"}, "L1210 [12]": {"tested_on": "L1210", "experiment": "percent synthesis of RNA in L1210 cells when incubated with compound for 30 min using […] as radioligand at 100 uM conc.", "format": "functional, Mus musculus", "outline": "as §3"}, "L1210 [13]": {"tested_on": "L1210", "experiment": "percent synthesis of DNA in L1210 cells when incubated with the compound for 30 min using […] as radioligand at 100 uM conc.", "format": "functional, Mus musculus", "outline": "as §5"}, "L1210 [14]": {"tested_on": "L1210", "experiment": "percent synthesis of RNA in L1210 cells when incubated with compound for 30 min using [3H]dThd as radioligand at 50 uM conc.", "format": "functional, Mus musculus", "conditions": "in the assay text read “[5-3H]Urd” for “[3H]dThd”", "outline": "as §3"}, "L1210 [15]": {"tested_on": "L1210", "experiment": "percent synthesis of protein in L1210 cells when incubated with the compound for 30 min using [3H]L-Leu as radioligand at 50 uM conc.", "format": "functional, Mus musculus", "outline": "as §6"}, "L1210 [16]": {"tested_on": "L1210", "experiment": "Number of cells present measured with the Coulter counter at 100 uM conc.", "format": "functional, Mus musculus", "outline": "as §4"}, "L1210 [17]": {"tested_on": "L1210", "experiment": "percent synthesis of DNA in L1210 cells when incubated with the compound for 30 min using […] as radioligand at 50 uM conc.", "format": "functional, Mus musculus", "outline": "as §5"}, "L1210 [18]": {"tested_on": "L1210", "experiment": "percent synthesis of DNA in L1210 cells when incubated with the compound for 18 h using […] as radioligand at 25 uM conc.", "format": "functional, Mus musculus", "outline": "as §5"}, "L1210 [19]": {"tested_on": "L1210", "experiment": "Size distribution of cells at 50 uM conc.", "format": "functional, Mus musculus", "outline": "as §2"}},
  "note": "Where “and” joins values, the source holds several entries; their conditions need not be identical. Equal entries are not always repeated.",
  "data": [
    {"smiles": "CCN(N=O)C(=O)NCC1OC(n2cc(C)c(=O)[nH]c2=O)CC1O", "note": "(stereo unspecified)", "values": [
      {"measurement": "IC50", "setting": "HEp-2", "result": "> 87", "unit": "µM"},
      {"measurement": "IC50", "setting": "L1210 [1]", "result": "> 87", "unit": "µM"},
      {"measurement": "half-life", "setting": "[2]", "result": 1140, "unit": "min"},
      {"measurement": "ILS at 200 mg/kg", "setting": "Mus musculus", "result": 0, "unit": "%"}
    ]},
    {"smiles": "Cc1cn(C2CC(O)C(C(=O)Nc3ccc(NC(=O)N(C)N=O)cc3)O2)c(=O)[nH]c1=O", "note": "(stereo unspecified)", "values": [
      {"measurement": "IC50", "setting": "HEp-2", "result": 46, "unit": "µM"},
      {"measurement": "IC50", "setting": "L1210 [1]", "result": "> 90", "unit": "µM"},
      {"measurement": "half-life", "setting": "[2]", "result": 24, "unit": "min"},
      {"measurement": "ILS at 200 mg/kg", "setting": "Mus musculus", "result": 79, "unit": "%"}
    ]},
    {"smiles": "O=NN(CCCl)C(=O)N[C@H]1C(O)O[C@H](CO)[C@@H](O)[C@@H]1O", "note": "(stereo partly specified) [CHLOROZOTOCIN]", "values": [
      {"measurement": "T1/2", "setting": "[3]", "result": 52.5, "unit": "min"}
    ]},
    {"smiles": "O=NN(CCCl)C(=O)NC1CCCCC1", "note": "[LOMUSTINE]", "values": [
      {"measurement": "Cell size", "setting": "L1210 [4]", "result": "65 and 85"},
      {"measurement": "Control", "setting": "L1210 [5]", "result": "106% and 282%"},
      {"measurement": "Control", "setting": "L1210 [6]", "result": 393, "unit": "%"},
      {"measurement": "Cell no", "setting": "L1210 [7]", "result": "1 and 0.53"},
      {"measurement": "Control", "setting": "L1210 [8]", "result": 143, "unit": "%"},
      {"measurement": "Cell size", "setting": "L1210 [9]", "result": "67.5 and 90"},
      {"measurement": "Control", "setting": "L1210 [10]", "result": 584, "unit": "%"},
      {"measurement": "Cell no", "setting": "L1210 [11]", "result": "1.02 and 0.48"},
      {"measurement": "Control", "setting": "L1210 [12]", "result": "101% and 246%"},
      {"measurement": "Control", "setting": "L1210 [13]", "result": "46% and 131%"},
      {"measurement": "Control", "setting": "L1210 [14]", "result": 121, "unit": "%"},
      {"measurement": "Control", "setting": "L1210 [15]", "result": 79, "unit": "%"},
      {"measurement": "Cell no", "setting": "L1210 [16]", "result": "1 and 0.42"},
      {"measurement": "Control", "setting": "L1210 [17]", "result": 75, "unit": "%"},
      {"measurement": "Control", "setting": "L1210 [18]", "result": "88% and 139%"},
      {"measurement": "Cell size", "setting": "L1210 [19]", "result": "62.5 and 90"}
    ]},
    {"smiles": "CN(N=O)C(N)=O", "note": "[N-METHYL-N-NITROSUREA]", "values": [
      {"measurement": "T1/2", "setting": "[3]", "result": 52.5, "unit": "min"}
    ]}
  ]
}
